Measured values as given in publication PMC9043999 (Cell Reports Medicine, 2022).

How the values were obtained:
human islets [1] = assay: RPPA phosphoproteins with Ingenuity Pathway Analysis; type: cell-based; settings: for annotations predicting pathway activation (Z score > 2) / pathways predicting inhibition (Z score < −2): 10^−8 M, 5 min, N = 3 male donors; for most represented biological function: 5 min stimulation (Fig S5)
How it was run: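 Islets came from three male human donors and were cultured overnight at 37°C in phenol-red-free RPMI (11 mM glucose, 10% charcoal-stripped FBS). They were treated with test compounds at 10−8 M for 5 min, 30 min or 18 h, against untreated islets. Lysates were twofold serially diluted (5 dilutions), arrayed on slides and probed with 485 antibodies using tyramide amplification and DAB detection. Pathway changes were analysed with IPA Downstream Effects Analysis.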

GLP-1R = settings: target β cells; cited from earlier work
[2] = tested on: MLD-STZ-induced diabetes in male C57BL6 mice; assay: MLD-STZ-induced diabetes, wild-type mice; type: in vivo, mouse
human islets [3] = assay: RPPA protein expression with gene ontology enrichment; type: cell-based; settings: for GO pathways with downregulated proteins / GO pathways with upregulated proteins: adjusted p value < 0.01
How it was run: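 Islets from 3 male human donors, cultured overnight at 37°C in phenol-red-free RPMI (11 mM glucose, 10% charcoal-stripped FBS). […] Lysates serially diluted twofold (5 dilutions), arrayed on nitrocellulose, probed with 485 antibodies via tyramide amplification and DAB; expression normalized.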

[4] = tested on: insulin-deficient diabetes induced by a single high dose of streptozotocin in male and female mice; settings: single high dose of STZ; cited from earlier work
ERE-GFP MIN6 cells = assay: ERE-GFP reporter activation, flow cytometry; type: cell-based, mouse
How it was run: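 MIN6 cells were stably transduced with a lentiviral 4×ERE-driven GFP reporter and selected with puromycin (2 μg/mL). They were kept in phenol-free DMEM with 10% charcoal-stripped FBS for 7 days before and during assays. Test compounds were given overnight at 10−8 M, or in time courses at 10 nM (1 min) or 100 nM (1, 15, 60, 120 min). Percent GFP-positive cells were scored by flow cytometry, gated on vehicle-treated cells.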

## glucagon-like peptide-1 [GLP-1]
Human islets [1]
  annotations predicting pathway activation (Z score > 2): related to cell viability and survival
  pathways predicting inhibition (Z score < −2): related to cell death, apoptosis, or necrosis
  most represented biological function: Cell Death & Survival
GLP-1R
  clathrin-mediated endocytosis of GLP-1R: promotes ligand-activated, clathrin-mediated endocytosis of GLP-1R
[2]; mice, dose ten times lower (12 μg/kg)
  antidiabetic efficacy at dose ten times lower: not efficient in mice
Human islets [3]; 18 h
  GO pathways with downregulated proteins: downregulated multiple proteins enriched in pathways involved in apoptosis, cytokine and oxidative stress-related inflammation, protein phosphorylation, Akt/PI3-kinase, and cell cycle
  GO pathways with upregulated proteins: upregulated few proteins enriched in pathways involved in response to cytokines and glycolysis

## C[C@]12CC[C@@H]3c4ccc(O)cc4CC[C@H]3[C@@H]1CC[C@@H]2O [E2, 17β-Estradiol]
[4]
  prevention of insulin-deficient diabetes: prevents insulin-deficient diabetes
ERE-GFP MIN6 cells; 24 h exposure (text; overnight in legend), 10^−8 M (Fig 2D, 2E)
  increase in percentage of ERE-activated MIN6 cells: 4.7 fold
ERE-GFP MIN6 cells; E2 after pretreatment with fulvestrant
  ERE activation with ER antagonist fulvestrant: reversed by pretreatment with the ER antagonist fulvestrant
ERE-GFP MIN6 cells; E2 alone 1 min, 10 nM (Fig 2F, 2G)
  increase in percentage of ERE-activated MIN6 cells: 6.1 fold
ERE-GFP MIN6 cells; MIN6 cells
  time to reach the nucleus and activate EREs: ≤ 1 min
Human islets [1]; 5 and 30 min, vs GLP-1 or GLP1-E2
  level of phosphoproteins and related total proteins: heightened level of phosphoproteins and related total proteins at 5 and 30 min
Human islets [1]
  annotations predicting pathway activation (Z score > 2): related to cell viability and survival
  pathways predicting inhibition (Z score < −2): related to cell death, apoptosis, or necrosis
  most represented biological function: Cell Death & Survival
Human islets [1]; 18 h, vs GLP-1 or GLP1-E2
  level of phosphoproteins: decreased in phosphoproteins at 18 h
[2]; male C57BL6 mice, 120 μg/kg/day, day 13, vs other treatments
  index of β cell function (insulin/glucose): maintenance of the index of β cell function
[2]; male C57BL6 mice, 120 μg/kg/day, vs other treatments, n = 10
  hyperglycemia: decrease in hyperglycemia
Human islets [3]; 5 and 30 min
  protein expression: heightened protein expression at 5 and 30 min
Human islets [3]; 18 h
  GO pathways with downregulated proteins: downregulated multiple proteins enriched in pathways involved in apoptosis and inflammation, protein phosphorylation, transcription, and Akt/PI3-kinase
  GO pathways with upregulated proteins: upregulated few proteins enriched in pathways involved in proliferation and response to estrogen
Human islets [3]; 18 h, compared to GLP-1- and GLP1-E2-treated islets
  protein expression: decreased protein expression level at 18 h
